The values below come from ChEMBL document CHEMBL1126969, “Antipsoriatic anthrones with modulated redox properties. 1. Novel 10-substituted 1,8-dihydroxy-9(10H)-anthracenones as inhibitors of 5-lipoxygenase” (J Med Chem, 1993).

The nature of series [1]: Deoxyribose-damaging property as a measure of hydroxyl-radical formation (uM test compound).
Series [2] deals with T1, Arachidonate 5-lipoxygenase (Bos taurus) (UniProt Q9BEG3).
T1 sequence (whole entry): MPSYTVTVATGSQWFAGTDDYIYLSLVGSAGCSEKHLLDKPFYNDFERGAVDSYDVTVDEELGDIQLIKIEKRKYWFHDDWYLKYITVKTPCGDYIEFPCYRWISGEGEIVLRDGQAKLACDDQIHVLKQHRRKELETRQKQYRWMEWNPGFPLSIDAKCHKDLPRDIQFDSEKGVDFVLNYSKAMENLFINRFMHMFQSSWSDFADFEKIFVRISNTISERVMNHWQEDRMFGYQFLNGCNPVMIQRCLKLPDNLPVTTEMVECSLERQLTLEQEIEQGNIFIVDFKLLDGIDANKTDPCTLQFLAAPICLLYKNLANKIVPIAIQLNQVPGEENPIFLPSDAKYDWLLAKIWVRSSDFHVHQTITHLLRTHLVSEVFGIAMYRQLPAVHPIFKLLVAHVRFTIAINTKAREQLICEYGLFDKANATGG
Nature of the series: Inhibitory activity against 5-lipoxygenase (inhibition of 5-HETE and LTB4 biosynthesis) in bovine polymorphonuclear leukocytes (PMNL). The series is classed as cell-based. The following applies: concentration not given here. The procedure, abridged:
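Bovine PMNL from EDTA blood, platelets removed, 1×10^7 cells/mL in PBS pH 7.4. Compound (DMSO, 0.4% final) preincubated 15 min at 37 °C, then stimulated with CaCl2 2 mM and A23187 20 μM for 10 min. Stopped with methanol/acetonitrile containing NDGA and PGB2 marker. LTB4 (280 nm) and 5-HETE (232 nm) quantified by RP-HPLC against internal and external standards.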

Series [3] can be described thus: Reducing activity against 2,2-diphenyl-1-picrylhydrazyl. The series is classed as ADME.
Series [4] in a line: Deoxyribose-damaging property as a measure of hydroxyl-radical formation (uM of malondialdehyde/mmol of deoxyribose released by 75 uM test compound). The series is classed as ADME. Summed up:
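2-Deoxy-D-ribose (2 mM) with FeCl3 (0.1 mM) in 30 mM KH2PO4-KOH buffer pH 7.4, compound at 75 μM final (acetonitrile vehicle, fresh stocks), 2 h at 37 °C. TBA/trichloroacetic acid added, heated 100 °C 15 min, acidified, extracted into butanol, A532 read. Calibrated against malondialdehyde standard; expressed as μmol MDA/mmol deoxyribose.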

In series [5] the target is T2, Arachidonate 5-lipoxygenase (Bos taurus, UniProt Q9BEG3).
T2 sequence (Q9BEG3 whole entry): T1 sequence (whole entry)
The experiment in a line: Inhibitory activity against 5-lipoxygenase (inhibition of 5-HETE and LTB4 biosynthesis) in bovine polymorphonuclear leukocytes (PMNL). The series is classed as cell-based.

As to `COc1ccc(CCC=C2c3cccc(O)c3C(=O)c3c(O)cccc32)cc1`, the Deoxyribose degradation (uM of MDA mM-1) in series [1] was < 0.15. Besides, the inhibition in series [2] was determined as 24%. Also, the kDPPH in series [3] is < 1 M⁻¹ s⁻¹.
`O=C1c2c(O)cccc2C(=Cc2cc(O)c(O)c(O)c2)c2cccc(O)c21`: in series [4], the Deoxyribose degradation is 6.03 uM of MDA mM-1. The same molecule came in with an IC50 in series [5] of 400 nM. Besides, the kDPPH in series [3] was > 100 M⁻¹ s⁻¹.
